Results: ChEMBL document CHEMBL1141462, “Tetranorclerodanes and clerodane-type diterpene glycosides from Dicranopteris dichotoma” (J Nat Prod, 2007)

Experiments:
[1] = Cytotoxicity against C8166 cells by MTT assay; type: cell-based; conditions: human
Method in brief: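 C8166 cells were used, with viability read by MTT. Cytotoxicity was expressed as CC50.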

[2] = system: Human immunodeficiency virus 1; assay: Antiviral activity against HIV1; type: functional, organism-based
Method in brief: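 HIV-1 activity was measured as inhibition of virus-induced cytopathic effect and reported as EC50.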

[3] = Selectivity index, CC50 against C8166 cell/ EC50 against HIV1; type: functional
Method in brief: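 The ratio is CC50 divided by EC50. CC50 comes from MTT cytotoxicity in C8166 cells, and EC50 from inhibition of HIV-1 cytopathic effect.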

C=C[C@@](C)(O)CC[C@@]1(C)[C@H](C)C[C@H](O)[C@@]2(C)C(C)=CCC[C@H]12
CC50 [1]: 653 µM | EC50 [2]: 59.4 µM | Ratio CC50/EC50 [3]: >10.99

C=C[C@](C)(O)CC[C@@]1(C)[C@H](C)C[C@H](O[C@@H]2O[C@@H](C)[C@H](O[C@@H]3O[C@H](CO)[C@@H](OC(C)=O)[C@H](O)[C@H]3O)[C@@H](O)[C@H]2O)[C@@]2(C)C(C)=CCC[C@H]12
CC50 [1]: 305 µM | EC50 [2]: 145 µM | Ratio CC50/EC50 [3]: >2.09

C=C[C@](C)(O)CC[C@@]1(C)[C@H](C)C[C@H](O[C@@H]2O[C@@H](C)[C@H](O[C@@H]3O[C@H](COC(C)=O)[C@@H](O)[C@H](O)[C@H]3O)[C@@H](O)[C@H]2O)[C@@]2(C)C(C)=CCC[C@H]12
CC50 [1]: 121 µM | EC50 [2]: 110 µM | Ratio CC50/EC50 [3]: 1.1

CC(=O)OC[C@H]1O[C@@H](O[C@@H]2[C@@H](O)[C@@H](O)[C@H](O[C@H]3C[C@@H](C)[C@](C)(CC/C(C)=C/CO)[C@H]4CCC=C(C)[C@]34C)O[C@H]2C)[C@H](O)[C@@H](O)[C@@H]1O
CC50 [1]: 136 µM | EC50 [2]: 76.3 µM | Ratio CC50/EC50 [3]: 1.78

C[C@@H]1C[C@H](O)[C@@]2(C)C(CO)=CCC[C@@H]2[C@@]1(C)CC(=O)O
CC50 [1]: 709 µM | EC50 [2]: 302 µM | Ratio CC50/EC50 [3]: >2.34

C[C@@H]1C[C@H](O)[C@@]2(C)C(C=O)=CCC[C@@H]2[C@@]1(C)CC(=O)O
CC50 [1]: 713 µM | EC50 [2]: 325 µM | Ratio CC50/EC50 [3]: >2.19

CC1=CCC[C@@H]2[C@@](C)(CC/C(C)=C/CO)[C@H](C)C[C@H](O[C@@H]3O[C@@H](C)[C@H](O[C@@H]4O[C@H](CO)[C@@H](O)[C@H](O)[C@H]4O)[C@@H](O)[C@H]3O)[C@@]12C
CC50 [1]: 325 µM | EC50 [2]: 85.1 µM | Ratio CC50/EC50 [3]: >3.82

CC1=CCC[C@@H]2[C@@](C)(CC(=O)O)[C@H](C)C[C@H](O)[C@@]12C [AYLTHONIC ACID]
CC50 [1]: 751 µM | EC50 [2]: 197 µM | Ratio CC50/EC50 [3]: >3.81

Cc1cn([C@H]2C[C@H](N=[N+]=[N-])[C@@H](CO)O2)c(=O)[nH]c1=O [ZIDOVUDINE]
CC50 [1]: 5750 µM | EC50 [2]: 0.0147 µM | Ratio CC50/EC50 [3]: 390406.06
